Measurements taken from PMC12690603 (Chemical Science, 2025).
Non-standard residues stand in square brackets, D forms with d. No end group written: not given here. βAla = NCCC(=O)O

Legend:
Assay type in all cases: biochemical
[1] = biological target: T1, human SETD7 (Homo sapiens, UniProt Q8WTS6); test: SETD7-catalysed methylation of H3 peptides, conversion by MALDI-TOF MS; settings: SAM 30 µM; for methylation by SETD7 (conversion to methylated product): 13-mer peptide 10 µM, MALDI-TOF MS; for methylation by SETD7 in time-course: within 30 min
T1 sequence (Q8WTS6 1-366): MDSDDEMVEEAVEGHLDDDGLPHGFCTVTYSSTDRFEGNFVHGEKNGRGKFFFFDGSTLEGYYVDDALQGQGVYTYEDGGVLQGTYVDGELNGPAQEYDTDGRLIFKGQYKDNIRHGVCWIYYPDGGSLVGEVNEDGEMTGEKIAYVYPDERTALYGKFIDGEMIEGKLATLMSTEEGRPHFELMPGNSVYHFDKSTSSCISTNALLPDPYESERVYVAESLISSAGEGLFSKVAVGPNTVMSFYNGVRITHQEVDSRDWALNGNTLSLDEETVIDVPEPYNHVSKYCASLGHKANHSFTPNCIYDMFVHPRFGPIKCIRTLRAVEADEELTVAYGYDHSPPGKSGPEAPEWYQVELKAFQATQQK
Procedure, shortened: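 Recombinant human SETD7 (100 nM, 500 nM or 1 µM) was incubated with stapled or linear H3 peptide (10 µM) and SAM (30 µM) in 50 mM HEPES, 0.1 mM EDTA, 1 mM DTT, pH 8, at 37 °C with shaking at 750 rpm. Reactions were quenched with 10% (v/v) TFA at set times. Methylation (+14 Da) was measured by MALDI-TOF MS. % conversion came from peak areas. n = 2, standard deviations.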

[2] = system: human SETD1A; test: SETD1A-catalysed methylation of 21-mer H3 peptides; settings: 21-mer peptide 2 µM, SETD1A 1 µM, SAM 100 µM, pH 8.6, 37 °C, 3 h, n = 2
[3] = biological target: T1, human SETD7; test: Steady-state kinetics of SETD7-catalysed methylation; settings: for K m / k cat: peptide 1–150 µM, SETD7 50–300 nM, 10 or 20 min, MALDI-TOF MS, mean ± SD, SD; for K m / k cat / k cat/Km: SAM 30 µM, 37 °C, n = 3; for fold increase of kcat/Km compared to linear H3K4 (1): steady-state kinetics, relative to peptide 1; for k cat/Km: steady-state
Procedure, shortened: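 Recombinant human SETD7 (50–300 nM) added to start reactions containing H3 peptide (1–150 µM series) and SAM (30 µM). Incubated at 37 °C for 10 or 20 min with shaking, then quenched. MALDI-TOF MS was the read-out, with % methylation from integrated […] peak areas. Three independent experiments, SD. kcat/Km values were compared with the linear H3K4 reference peptide.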

[4] = SETD7 500 nM, 50 mM HEPES, 0.1 mM EDTA, 1 mM DTT, pH 8.0, 37 °C, 1 h, n = 2
[5] = SETD7 100 nM, peptide 10 µM, 37 °C, n = 2

Substance | methylation by SETD7 (conversion to methylated product) ([1]; SETD7 100 nM, 37 °C, 1 h) [%] | K m [3] [µM] | k cat [3] [s⁻¹] | fold increase of kcat/Km compared to linear H3K4 (1) [3] [fold] | k cat/Km [3] [M⁻¹ s⁻¹] | methylation by SETD7 (conversion to methylated product) ([1]; SETD7 1 µM, 37 °C, 3 h) [%] | other results
21-mer H3K4: longer linear H3K4 substrate peptide, residues 1–21 [reference compound] | – | – | – | – | – | – | methylation by SETD7 ([1]; 21-mer peptide (residues 1–21) 10 µM, SETD7 500 nM, 37 °C, 3 h, n = 2): ~88%; dimethylated product by SETD1A [2]: ~9%
ARTKQDARKSTGG (also: sidechain bridge or staple (positions not given here)) [Peptide 5] | ~10 | 12.5 ± 2.77 | 0.031 ± 0.00233 | 10 | 2500 | – | methylation by SETD7 (conversion to methylated product) [1, 4]: fully converted to methylated product
ARTKQEARKSTGG (also: sidechain bridge or staple (positions not given here)) [Peptide 4] | – | – | – | – | – | – | methylation by SETD7 (conversion to methylated product) [1, 4]: ~63%
ARTKQTARKSTGG [Peptide 1, reference compound] | – | 61.6 ± 12.6 | 0.014 ± 0.0013 | – | 233 | – | methylation/turnover in time-course at low enzyme concentration (in words) ([1]; SETD7 100 nM, peptide 10 µM, 37 °C, time-course): lack of H3K4 (1) methylation; methylation by SETD7 (conversion to methylated product) [1, 4]: ~56%
CRTKQCARKSTGG (also: sidechain bridge or staple (positions not given here)) [Peptide 2] | – | – | – | – | – | ~86 | –
D-ARTKQEARKSTGG (sidechain bridge or staple) [Peptide 6] | ~89 | 10.4 ± 1.88 | 0.23 ± 0.014 | 97 | 22200 | – | methylation by SETD7 in time-course [1, 5]: ~90%
FRTKQEARKSTGG (also: sidechain bridge or staple (positions not given here)) [Peptide 9] | ~62 | 34.6 ± 9.78 | 0.0493 ± 0.00517 | 6 | 1430 | – | –
GGRTKQEARKSTGG (also: sidechain bridge or staple (positions not given here)) [Peptide 13] | – | – | – | – | – | ~91 | –
GRTKETARKSTGG (also: sidechain bridge or staple (positions not given here)) [Peptide 14] | – | – | – | – | – | < 5 | –
GRTKQTERKSTGG (also: sidechain bridge or staple (positions not given here)) [Peptide 15] | – | – | – | – | – | ~11 | –
[βAla]RTKQEARKSTGG (also: sidechain bridge or staple (positions not given here)) [Peptide 11] | ~48 | 17.7 ± 3.15 | 0.0495 ± 0.00317 | 12 | 2830 | – | –

More lines, main results first:

methylation by SETD7 (conversion to methylated product) ([1]; SETD7 100 nM, 37 °C, 1 h) [%] | K m [3] [µM] | k cat [3] [s⁻¹] | fold increase of kcat/Km compared to linear H3K4 (1) [3] [fold] | k cat/Km [3] [M⁻¹ s⁻¹] | methylation by SETD7 (conversion to methylated product) ([1]; SETD7 1 µM, 37 °C, 3 h) [%] | Substance | other results
– | 36.2 ± 7.54 | 0.0598 ± 0.0065 | 7 | 1650 | ~95 | AzaRTKQPraARKSTGG (sidechain bridge or staple) [Peptide 3] | –
~96 | 1.84 ± 0.27 | 0.046 ± 0.00283 | 110 | 25000 | – | GRTKQEARKSTGG (also: sidechain bridge or staple (positions not given here)) [Peptide 7] | methylation by SETD7 in time-course [1, 5]: ~90%
– | – | – | – | – | ~40 | GRTKQEARKSTGG [Peptide 16] | –
– | – | – | – | – | ~75 | RTKQEARKSTGG (also: sidechain bridge or staple (positions not given here)) [Peptide 12] | –
~64 | 34.1 ± 7.76 | 0.0423 ± 0.00433 | 5 | 1230 | – | VRTKQEARKSTGG (also: sidechain bridge or staple (positions not given here)) [Peptide 8] | –
